Source: PubChem BioAssay (Sanford-Burnham Center for Chemical Genomics)
APJ antag: antagonists of human apelin receptor APJ, primary screen, CHO-K1 cells, beta-arrestin complementation, luminescence; P35414; hit rate 0.32% among 330,000; AID 2521, 2010; inhibition, % at 20 µM;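 active = inhibition above about 40% at 20 µM, limit read from the data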;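 note: cells challenged with 10 nM apelin-13 agonist together with compound; plate controls were apelin-13 plus DMSO wells for no effect and DMSO wells lacking apelin-13 for full effect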
EBI2 antag: EBI2 receptor antagonists, beta-arrestin recruitment, primary screen, cell-based, luminescence, 7a,25-OHC stimulation, uHTS; hit rate 0.81% among 360,000; AID 651636, 2012; inhibition, % at 5 µM; G-protein coupled receptor 183 (Homo sapiens), P32249; 7a,25-OHC stimulated; in the data active = inhibition above about 38%;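 note: enzyme fragment complementation signal reports receptor beta-arrestin coupling in cells; 0% = agonist plus DMSO wells and 100% = wells without agonist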
CXCR6 inh: CXCR6 receptor inhibitors, primary screen, cell-based, beta-arrestin, luminescence, CHO-K1 PathHunter, 1536-well | AID 602244, 2012 | hit rate 0.36% among 360,000 | inhibition, % at 20 µM; in the data active = inhibition above about 34%, passing the limit was not always enough;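 note: antagonist mode with CXCL16 agonist at 10 nM final; 0% = 10 nM CXCL16 with DMSO and 100% = unstimulated wells without agonist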
Target sequence (O00574 whole entry, looked up): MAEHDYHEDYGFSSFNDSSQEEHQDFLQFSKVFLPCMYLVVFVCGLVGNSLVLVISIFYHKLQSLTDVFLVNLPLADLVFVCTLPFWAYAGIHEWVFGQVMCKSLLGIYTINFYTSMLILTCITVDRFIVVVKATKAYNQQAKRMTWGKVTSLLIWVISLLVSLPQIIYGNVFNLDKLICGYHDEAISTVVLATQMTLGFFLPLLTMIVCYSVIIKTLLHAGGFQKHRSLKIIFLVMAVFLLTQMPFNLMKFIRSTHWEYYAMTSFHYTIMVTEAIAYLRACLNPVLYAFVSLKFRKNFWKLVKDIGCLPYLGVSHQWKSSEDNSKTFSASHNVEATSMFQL
APJ ag: agonists of human apelin receptor APJ, primary screen, CHO-K1 cells, PathHunter beta-arrestin, luminescence; P35414; 0% DMSO wells, 100% apelin; activation, % at 20 µM; hit rate 0.11% among 330,000; AID 2520, 2010;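 active = activation more than six SD over the plate average, tested at 20 µM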;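 note: 0% = DMSO alone and 100% = apelin-13 at 10 nM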
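Test system: CHO-K1 APJ beta-arrestin complementation cell line. Amount: cell density 1000 per well. Controls: DMSO negative, 10 nM Apelin-13 positive. Signal: luminescent beta-gal fragment complementation, chemiluminescent substrate. Read-out basis: agonist-driven arrestin binding to APJ. Timing: compound stimulation 90 min at 25 °C, detection 60 min.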
CCR6 antagonist: CCR6 receptor antagonists, primary screen, cell-based, CHO-K1, luminescence, beta-arrestin, uHTS; C-C chemokine receptor type 6 (Homo sapiens), P51684; CHO-K1 CCR6 PathHunter beta-arrestin, CCL20-stimulated; inhibition, % at 20 µM; hit rate 0.49% among 340,000; AID 493098, 2011;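 active = compounds whose inhibition of the agonist-driven luminescence signal at 20 µM reaches about 50%, limit read from the data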;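 note: cells stimulated with CCL20 at 14 nM final; plate controls were DMSO with CCL20 for no effect and DMSO without agonist for full effect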
EBI2 antag conf: EBI2 antagonist hit retest, beta-arrestin, confirmation, cell-based, single concentration, luminescence, 7a,25-OHC stimulation | 7a,25-OHC antagonism | inhibition, % at 5 µM | AID 651997, 2013 | shares compounds with EBI2 antag | hit rate 29% among 2,400;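 active = inhibition of at least 50%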
EBI2 ag: EBI2 agonist activity of antagonist hits, confirmation, counter-screen for EBI2 antagonist project, cell-based, single concentration, agonist mode, luminescence; EBI2-expressing cells, 60 min; 0% vehicle, 100% 7α,25-dihydroxycholesterol control; AID 652000, 2013; 2,400 tested, under 10 active; activation, % at 5 µM; shares compounds with EBI2 antag;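 active = activation of at least 50%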
bGal counter: E. coli beta-galactosidase enzyme inhibition, confirmation, counter-screen for EBI2 antagonist project, biochemical, luminescence, single concentration; shares compounds with EBI2 antag; AID 652176, 2013; hit rate 1% among 2,400; purified beta-galactosidase, luminescent Galacton Star, 15 min; inhibition, % at 5 µM;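 active = replicate-average signal at least 3 plate SD below neutral wells, shown as high inhibition, flagging enzyme-inhibiting false positives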;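 note: 0% = DMSO wells with enzyme and 100% = wells lacking enzyme; higher means stronger loss of beta-gal luminescence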
* marks the source's active call; other numbers are inactive results; · = not tested or not shown. Compounds with a hit are over-represented: about 1.5% of the library has one in this group of screens.

SMILES	APJ antag	EBI2 antag	CXCR6 inh	APJ ag	CCR6 antagonist	EBI2 antag conf	EBI2 ag	bGal counter
CCN(CC(=O)NCc1ccc(Cl)cc1)C(=O)/C=C/c1ccccc1	10.8	76.2*	-4.4	-3.7	10.3	34.0	1.2	0.0
CCCCCOc1ccc(C(=O)CCC(=O)N2CCCC2)cc1	7.8	2.0	0.4	-4.2	15.2	·	·	·
CC(C(=O)NCCS(=O)(=O)c1ccc(Cl)cc1)S(=O)(=O)c1ccc(Cl)cc1 (stereo not given)	10.3	6.7	-3.0	-4.2	6.1	·	·	·
COc1ccc(-c2nc3c4ccccc4ccn3c2Cc2ccccc2C(F)(F)F)cc1OC	·	42.8	3.2	·	·	·	·	·
COCCCNC(=O)c1cc2c(=O)n3cc(C)ccc3nc2nc1NCC1CCCO1 (stereo not given)	13.6	·	·	1.3	·	·	·	·
CCc1ccc(OCC(=O)Nc2ccncc2)cc1	10.2	-6.3	7.4	-0.3	7.3	·	·	·
C=C(C)C1Cc2c(C)nn(-c3cccc4ccccc34)c2C1 (stereo not given)	16.6	31.9*	-3.2	-1.8	9.8	41.4	-0.6	7.8
COc1ccccc1N1CCN(C(=O)/C=C/c2cccc([N+](=O)[O-])c2)CC1	-3.5	19.0	-1.9	-0.9	7.2	·	·	·
O=C(Nc1cccc(F)c1)N1CCc2nc(NCc3cccc(Oc4ccccc4)c3)ncc2C1	·	13.5	4.6	·	·	·	·	·
CCOC(=O)C1CCN(C(=O)COc2ccc(Cl)cc2)CC1	8.2	75.1*	5.9	5.3	7.2	54.3*	-2.0	-10.0
COc1cc(F)cc(C2=CC(=O)C[C@H](c3ccc(F)cc3)C2)c1	14.2	52.2*	-0.9	-4.1	19.1	39.7	-1.6	-8.1
CSc1ccc(/C=C/C(=O)N2CCCN(C)CC2)cc1	-2.2	87.0*	-5.9	-4.8	-5.8	57.3*	-1.1	-14.1
O=C(CCN1CCN(C(c2ccccc2)c2ccccc2)CC1)N/N=C/c1ccc(O)cc1	-4.8	32.0	1.9	0.3	28.2	·	·	·
COc1ccc(N2CCN(C(=O)c3cc(-c4ccc(F)cc4)[nH]c3C)CC2)cc1	-1.3	92.6*	12.6	-0.6	-0.5	62.5*	2.1	8.8
CCc1ccc2oc(C(=O)N3CCN(c4ccccc4OC)CC3)cc(=O)c2c1	4.0	91.0*	-4.6	-4.6	14.8	84.0*	-1.2	-14.4
COc1ccccc1N1CCN(C(=O)c2ccc(-c3ccccc3)cc2)CC1	10.7	73.5*	-3.3	-0.2	12.2	40.3	-1.4	-8.6
COc1ccccc1N1CCN(C(=O)c2cc(-c3ccccc3)on2)CC1	-9.0	63.2*	26.6	2.6	5.1	54.0*	0.2	4.7
CCc1ccc(OCC(=O)Nc2ccc(S(=O)(=O)Nc3ccccn3)cc2)cc1	9.7	61.5*	-7.0	-1.7	9.5	29.2	-0.5	10.7
O=c1[nH]c(CN2CCN(c3ncccn3)CC2)nc2c(Br)cc(Br)cc12	-3.5	2.8	5.0	-4.7	6.8	·	·	·
O=C1c2cccc(-c3ccc(C(F)(F)F)cc3)c2C2CC=CCN12 (stereo not given)	·	9.3	9.7	·	·	·	·	·
O=C(N/N=C/c1cc([N+](=O)[O-])ccc1O)c1cc(-c2ccccc2)nc2ccccc12	10.7	32.5	1.5	0.0	31.9	·	·	·
Cc1ccc(NC(=O)C/C(N)=N/OC(=O)Nc2cccc(C)c2)cc1	-137.1	4.3	-33.8	8.7	-17.9	·	·	·
Cc1ccccc1CN(c1ccc(C(=O)Nc2ccccc2C(=O)NCc2ccco2)cc1)S(C)(=O)=O	-1.1	57.9*	-1.3	-0.9	6.9	13.4	-0.9	-16.1
